In the library only some 2.3% were active in any assay of this set; here they are far more common.
TAAR1 antagonist: antagonists of human TAAR1; Q96RJ0; CHO RD-HGA16 TAAR1, Fluo-8 calcium fluorescence, antagonist; inhibition, % at 3 µM; 360,000 tested, 1.5% active; AID 624466;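 active = inhibition above a per-plate cutoff, the mean inhibition of test compounds on that plate plus 3 SD, cut at about 49% in these data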
Target sequence (Q96RJ0 whole entry, looked up): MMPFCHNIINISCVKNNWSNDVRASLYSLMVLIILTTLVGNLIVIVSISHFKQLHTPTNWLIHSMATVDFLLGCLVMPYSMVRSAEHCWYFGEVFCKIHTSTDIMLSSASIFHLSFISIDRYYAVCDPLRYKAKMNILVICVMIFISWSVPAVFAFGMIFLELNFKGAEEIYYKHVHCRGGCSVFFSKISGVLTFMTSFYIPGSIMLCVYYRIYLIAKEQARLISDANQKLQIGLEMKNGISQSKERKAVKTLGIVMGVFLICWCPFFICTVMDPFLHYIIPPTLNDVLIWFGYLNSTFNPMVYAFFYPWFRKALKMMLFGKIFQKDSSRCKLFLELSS
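Test system: hTAAR1-expressing CHO RD-HGA16 cells, Gα16-coupled; Probe or stimulus: EC80 β-phenethylamine stimulus; Compound dosing: single nominal final test compound concentration of 3 µM; Timing: 140 s kinetic read after compound, 140 s after agonist; Signal: Fluo-8 calcium-sensitive fluorescence; Measure: % inhibition of agonist calcium response; Controls: DMSO and EC80 PEA controls.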
TAAR1 agonist: human TAAR1 agonism; CHO RD-HGA16 TAAR1, Fluo-8 calcium fluorescence; vehicle wells 0%, saturating PEA agonist 100%; activation, % at 3 µM; 360,000 tested, 0.99% active; AID 624467;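 active = activation above the mean activation of all test compounds in the run plus 3 SD, cut at about 38% in these data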
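test system = CHO RD-HGA16 cells carrying human TAAR1 plus Gα16 | schedule = 17-24 h seeding, 75 min 37 °C dye, 30 min RT | compound dosing = 3 µM single concentration | control set = DMSO and PEA EC100 | replicates = n 1 | signal = Fluo-8 fluorescence, 5 s baseline then 140 s kinetic read | measure = percent activation vs PEA EC100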
OXTR agonist: activates the human oxytocin receptor | activation, % at 3 µM | 320,000 tested, 0.32% active | P30559 | AID 2435 | CHO-OTR cells, Fluo-8 calcium fluorescence; normalized: DMSO 0%, oxytocin 100%;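 active = activation above the mean of all tested compounds plus 3 SD, cutoff set per screening run, cut at about 20% in these data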;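 also: peak over basal fluorescence ratio from a 100 s FLIPR kinetic read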
V1R ag counter: counter-screen for oxytocin receptor agonists: human V1a receptor agonists | CHO-V1R cells, Fluo-8 calcium fluorescence, agonist mode; 0% DMSO, 100% 3 nM vasopressin | activation, % at 3 µM | 320,000 tested, 0.25% active;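 active = activation above the mean activation of all tested compounds plus 3 SD, per screening run, cut at about 20% in these data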;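 also: signal is peak over basal fluorescence ratio across a 100 second FLIPR read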
OXTR potentiator: potentiators of human oxytocin receptor; P30559; CHO-OTR cells, Fluo-8 calcium fluorescence, potentiator mode; 0% = oxytocin EC15, 100% = EC100; activation, % at 3 µM; 320,000 tested, 0.061% active; AID 2445;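 active = activation above that plate's cutoff, the mean activation of tested compounds plus 3 SD, cut at about 6.6% in these data, passing the limit was not always enough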
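Measured by – Fluo-8 calcium dye fluorescence · Test system – human OTR in CHO cells · Dosing – one concentration, 3.0 µM compound · Controls – EC15 oxytocin alone as 0%, 75 nM oxytocin as 100% · Evaluation – normalized max/min fluorescence ratio, % activation · Timing – 6 min pre-incubation, 100 s read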
TAAR1 nonsel count: counter-screen for TAAR1 antagonists: nonselective antagonists; inhibition, % at 3 µM; AID 651780; counterscreen cell line, calcium fluorescence, antagonist mode; shares compounds with TAAR1 antagonist; 2,400 tested, 77% active; in the data active = inhibition above about 22%;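 also: CHO-Ga16 host cells stimulated with ATP at an EC80 level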
TAAR1 antag conf: confirmation of human TAAR1 antagonists; shares compounds with TAAR1 antagonist; 2,400 tested, 40% active; TAAR1-expressing cells, fluorescence antagonist read-out; inhibition, % at 3 µM; AID 651785; in the data active = inhibition above about 49%;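 also: CHO-Ga16 host cells challenged with agonist PEA near its EC80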
Ga16 nonsel ag: nonselective Ga16 agonism, counter-screen; 2,400 tested, 18% active; shares compounds with TAAR1 antagonist; activation, % at 3 µM; Ga16-expressing cells, calcium fluorescence, agonist counterscreen; in the data active = activation above about 12%
TAAR1 ag counter: TAAR1 agonism, antagonist counter-screen | shares compounds with TAAR1 antagonist | hTAAR1 cell line, fluorescence activation, agonist mode | activation, % at 3 µM | 2,400 tested, 2% active | AID 651955; in the data active = activation above about 37%;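 also: CHO cells stably expressing TAAR1 with calcium dye readout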
Large screens that a line does not name were inactive (follow-up assays come after a bar, where shown).

COc1cccc(NC(=O)CN(C)C(=O)c2cc3c(s2)CCCCC3)c1	none
O=C(CCSCc1cccc(F)c1)NCCc1ccccc1	TAAR1 antagonist 56 | TAAR1 nonsel count inactive | TAAR1 antag conf 69 | Ga16 nonsel ag inactive | TAAR1 ag counter inactive
O=C(c1cc(-c2cccs2)nn1-c1ccccc1)N1CCN(S(=O)(=O)c2ccccc2)CC1	TAAR1 antagonist 68 | TAAR1 nonsel count 30 | TAAR1 antag conf 52 | Ga16 nonsel ag inactive | TAAR1 ag counter inactive
CCCCNC(=O)CSc1nc2ccc(N3CCOCC3)cc2c(=O)n1CCc1ccccc1	none
COc1ccc([C@H]2CC(=O)C=C(c3ccc(CNC(=O)OC(C)(C)C)cc3)C2)cc1	TAAR1 antagonist 83 | TAAR1 nonsel count 47 | TAAR1 antag conf 68 | Ga16 nonsel ag 12 | TAAR1 ag counter inactive
CCc1ccc(NC(=S)N(Cc2cccc(Br)c2)CC2CCC(C(=O)O)CC2)cc1 (centres undefined)	TAAR1 antagonist 61 | TAAR1 nonsel count inactive | TAAR1 antag conf inactive | Ga16 nonsel ag inactive | TAAR1 ag counter inactive
Cc1cc(C)cc(NC(=O)c2cccc(C(=O)Nc3cc(C)cc(C)c3)n2)c1	none
CCOC(=O)C1CCCN(C2=NC(=O)/C(=C/c3ccc(OC)cc3)S2)C1 (centres undefined)	none
Cc1cccc(N(CC(=O)NC2CCCCC2)C(=O)CCC(=O)Nc2nccs2)c1	none
COc1ccc(NC(=O)CN(C)C(=O)c2sc3cc(Cl)ccc3c2Cl)cc1	none
O=C(Nc1cc([N+](=O)[O-])ccc1Cl)C(Sc1ccccc1)c1ccccc1 (centres undefined)	none
CCNC(=O)c1ccccc1NC(=O)c1cccc(S(=O)(=O)N2CCC(C)CC2)c1	TAAR1 antagonist 59 | TAAR1 nonsel count 33 | TAAR1 antag conf inactive | Ga16 nonsel ag inactive | TAAR1 ag counter inactive
Cc1ccc(C)c(NC(=O)CCN2C(=O)c3ccccc3C2=O)c1	none (no result: OXTR agonist, V1R ag counter, OXTR potentiator)
O=C1NC(=O)N(C2CCCCC2)CC1Br (centres undefined)	none (no result: OXTR agonist, V1R ag counter, OXTR potentiator)
C=CCN1C[C@H](COC(=O)c2cccc(OC)c2)Oc2cccc(F)c2S1(=O)=O	TAAR1 antagonist 79 (no result: OXTR agonist, V1R ag counter, OXTR potentiator) | TAAR1 nonsel count 41 | TAAR1 antag conf 56 | Ga16 nonsel ag 12 | TAAR1 ag counter inactive
O=C(Nc1cccc(-c2cnc3ccccc3n2)c1)C1CC(=O)N(c2ccccc2)C1 (centres undefined)	TAAR1 antagonist 80.2 | TAAR1 nonsel count 45.4 | TAAR1 antag conf 62.6 | Ga16 nonsel ag 15.6 | TAAR1 ag counter inactive
Cc1csc(N2CCN(c3cc4nc(-c5ccncc5)[nH]c4cc3Cl)CC2)n1	TAAR1 antagonist 58 | TAAR1 nonsel count 30 | TAAR1 antag conf inactive | Ga16 nonsel ag inactive | TAAR1 ag counter inactive
COCCNc1nc(N2CCCCC2)c2cnn(C)c2n1	none
COC(=O)N[C@@H]1C[C@H]2[C@@H]3CC[C@H]4C[C@@H](OC)CC[C@]4(C)[C@H]3CC[C@]12C	TAAR1 antagonist 55 | TAAR1 nonsel count inactive | TAAR1 antag conf inactive | Ga16 nonsel ag inactive | TAAR1 ag counter inactive
Cc1ccc(C(=O)Nc2ccc3cn[nH]c3c2)cc1S(=O)(=O)N1CCOCC1	TAAR1 antagonist 61.5 | TAAR1 nonsel count 30.7 | TAAR1 antag conf inactive | Ga16 nonsel ag inactive | TAAR1 ag counter inactive
CCOc1cc(C(=O)NC(C)CCc2ccccc2)cc(OCC)c1OCC (centres undefined)	none
Cc1ccc(C2c3[nH]c4ccccc4c3C[C@H]3C(=O)N(c4ccccc4C(=O)NCCCN4CCOCC4)C(=O)N23)cc1 (some centres undefined)	TAAR1 antagonist 53 | TAAR1 nonsel count 26 | TAAR1 antag conf inactive | Ga16 nonsel ag inactive | TAAR1 ag counter inactive

Screening data as filed in PubChem BioAssay.
